Assay results taken from ChEMBL document CHEMBL2407049, “Cyclopeptide alkaloids: stereochemistry and synthesis of the precursors of discarines C and D and myrianthine A” (2013).

Experiments:
Klebsiella pneumoniae = test: Antibacterial activity against Klebsiella pneumoniae ATCC 10031 assessed as concentration required to inhibit bacterial growth after 24 hrs by TLC assay; assay type: functional
How it was run: (§1)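 Direct TLC bioautography: compound amounts from 50 to 1.56 μg applied to precoated TLC plates, overlaid with Mueller Hinton or Sabouraud agar inoculated with microorganism suspension (10⁵ cfu mL⁻¹). Plates incubated 24 h at 37 °C, then stained with aqueous 2,3,5-triphenyltetrazolium chloride (1 mg mL⁻¹). The lowest amount giving an inhibition zone was recorded; <50 μg counted active. Triplicate.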

Candida tropicalis = test: Antifungal activity against Candida tropicalis ATCC 750 assessed as concentration required to inhibit fungal growth after 24 hrs by TLC assay; assay type: functional; how it was run: as §1
Kocuria rhizophila = test: Antibacterial activity against Micrococcus luteus ATCC 9341 assessed as concentration required to inhibit bacterial growth after 24 hrs by TLC assay; assay type: functional; how it was run: as §1
Candida albicans = test: Antifungal activity against Candida albicans ATCC 10231 assessed as concentration required to inhibit fungal growth after 24 hrs by TLC assay; assay type: functional; how it was run: as §1
[1] = Antibacterial activity against Salmonella Setubal ATCC 19196 assessed as concentration required to inhibit bacterial growth after 24 hrs by TLC assay; assay type: functional, Salmonella enterica subsp. enterica serovar Setubal; how it was run: as §1
Staphylococcus aureus = test: Antibacterial activity against Staphylococcus aureus ATCC 6538p assessed as concentration required to inhibit bacterial growth after 24 hrs by TLC assay; assay type: functional; how it was run: as §1
Cryptococcus neoformans = test: Antifungal activity against Cryptococcus neoformans ATCC 28952 assessed as concentration required to inhibit fungal growth after 24 hrs by TLC assay; assay type: functional; how it was run: as §1
Saccharomyces cerevisiae = test: Antifungal activity against Saccharomyces cerevisiae ATCC 2601 assessed as concentration required to inhibit fungal growth after 24 hrs by TLC assay; assay type: functional; how it was run: as §1
Escherichia coli = test: Antibacterial activity against Escherichia coli ATCC 11103 assessed as concentration required to inhibit bacterial growth after 24 hrs by TLC assay; assay type: functional; how it was run: as §1
Candida dubliniensis = test: Antifungal activity against Candida dubliniensis SM 26 clinical isolate assessed as concentration required to inhibit fungal growth after 24 hrs by TLC assay; assay type: functional; how it was run: as §1
[2] = system: Staphylococcus epidermidis; test: Antibacterial activity against Staphylococcus epidermidis ATCC 12228 assessed as concentration required to inhibit bacterial growth after 24 hrs by TLC assay; assay type: functional; how it was run: as §1

Compound: COC(=O)[C@H](CC(C)C)NC(=O)[C@H](NC(=O)[C@@H](N)CC(C)C)[C@@H](O)c1ccccc1
- Activity (Klebsiella pneumoniae): <50 µg
- Activity (Candida tropicalis): <50 µg
- Activity (Kocuria rhizophila): <50 µg
- Activity (Candida albicans): <50 µg
- Activity [1]: <50 µg
- Activity (Staphylococcus aureus): <50 µg
- Activity (Cryptococcus neoformans): <50 µg
- Activity (Saccharomyces cerevisiae): <50 µg
- Activity (Escherichia coli): <50 µg
- Activity (Candida dubliniensis): <50 µg
- Activity [2]: <50 µg

Compound: COC(=O)[C@H](Cc1ccccc1)NC(=O)[C@H](NC(=O)[C@H](CC(C)C)N(C)C)[C@@H](O)c1ccccc1
- Activity (Klebsiella pneumoniae): <50 µg
- Activity (Candida tropicalis): <50 µg
- Activity (Kocuria rhizophila): <50 µg
- Activity (Candida albicans): <50 µg
- Activity [1]: <50 µg
- Activity (Staphylococcus aureus): <50 µg
- Activity (Cryptococcus neoformans): <50 µg
- Activity (Saccharomyces cerevisiae): <50 µg
- Activity (Escherichia coli): <50 µg
- Activity (Candida dubliniensis): <50 µg
- Activity [2]: <50 µg

Compound: COC(=O)[C@H](Cc1ccccc1)NC(=O)[C@H](NC(=O)[C@H](CC(C)C)NC(=O)OCc1ccccc1)[C@@H](O)c1ccccc1 (mixture of isomers)
- Activity (Klebsiella pneumoniae): <50 µg
- Activity (Candida tropicalis): <50 µg
- Activity (Kocuria rhizophila): <50 µg
- Activity (Candida albicans): <50 µg
- Activity [1]: <50 µg
- Activity (Staphylococcus aureus): <50 µg
- Activity (Cryptococcus neoformans): <50 µg
- Activity (Saccharomyces cerevisiae): <50 µg
- Activity (Escherichia coli): <50 µg
- Activity (Candida dubliniensis): <50 µg
- Activity [2]: <50 µg

Compound: COC(=O)[C@H](CC(C)C)NC(=O)[C@H](NC(=O)[C@H](CC(C)C)N(C)C)[C@H](Oc1ccc(C=O)cc1)c1ccccc1 (mixture of isomers)
- Activity (Klebsiella pneumoniae): <50 µg
- Activity (Candida tropicalis): <50 µg
- Activity (Kocuria rhizophila): <50 µg
- Activity (Candida albicans): <50 µg
- Activity [1]: <50 µg
- Activity (Staphylococcus aureus): <50 µg
- Activity (Cryptococcus neoformans): <50 µg
- Activity (Saccharomyces cerevisiae): <50 µg
- Activity (Escherichia coli): <50 µg
- Activity (Candida dubliniensis): <50 µg
- Activity [2]: <50 µg

Compound: COC(=O)[C@H](Cc1ccccc1)NC(=O)[C@H](NC(=O)[C@@H](N)CC(C)C)[C@@H](O)c1ccccc1 (mixture of isomers)
- Activity (Klebsiella pneumoniae): <50 µg
- Activity (Candida tropicalis): <50 µg
- Activity (Kocuria rhizophila): <50 µg
- Activity (Candida albicans): <50 µg
- Activity [1]: <50 µg
- Activity (Staphylococcus aureus): <50 µg
- Activity (Cryptococcus neoformans): <50 µg
- Activity (Saccharomyces cerevisiae): <50 µg
- Activity (Escherichia coli): 12.5 µg
- Activity (Candida dubliniensis): <50 µg
- Activity [2]: 3.1 µg

Compound: CC[C@H](C)[C@H](NC(=O)[C@H](NC(=O)[C@@H](N)CC(C)C)[C@@H](O)c1ccccc1)C(=O)OC
- Activity (Klebsiella pneumoniae): <50 µg
- Activity (Candida tropicalis): <50 µg
- Activity (Kocuria rhizophila): <50 µg
- Activity (Candida albicans): <50 µg
- Activity [1]: <50 µg
- Activity (Staphylococcus aureus): <50 µg
- Activity (Cryptococcus neoformans): <50 µg
- Activity (Saccharomyces cerevisiae): <50 µg
- Activity (Escherichia coli): <50 µg
- Activity (Candida dubliniensis): <50 µg
- Activity [2]: <50 µg

Compound: COC(=O)[C@H](CC(C)C)NC(=O)[C@@H]([C@H](Oc1ccc(C=O)cc1)c1ccccc1)N1CN(C)[C@@H](CC(C)C)C1=O (mixture of isomers)
- Activity (Klebsiella pneumoniae): <50 µg
- Activity (Candida tropicalis): <50 µg
- Activity (Kocuria rhizophila): <50 µg
- Activity (Candida albicans): <50 µg
- Activity [1]: <50 µg
- Activity (Staphylococcus aureus): <50 µg
- Activity (Cryptococcus neoformans): <50 µg
- Activity (Saccharomyces cerevisiae): <50 µg
- Activity (Escherichia coli): <50 µg
- Activity (Candida dubliniensis): <50 µg
- Activity [2]: <50 µg

Compound: COC(=O)[C@H](CC(C)C)NC(=O)[C@H]([C@@H](Oc1ccc(C=O)cc1)c1ccccc1)N1CN(C)[C@@H](CC(C)C)C1=O (mixture of isomers)
- Activity (Klebsiella pneumoniae): <50 µg
- Activity (Candida tropicalis): <50 µg
- Activity (Kocuria rhizophila): <50 µg
- Activity (Candida albicans): <50 µg
- Activity [1]: <50 µg
- Activity (Staphylococcus aureus): <50 µg
- Activity (Cryptococcus neoformans): <50 µg
- Activity (Saccharomyces cerevisiae): <50 µg
- Activity (Escherichia coli): <50 µg
- Activity (Candida dubliniensis): <50 µg
- Activity [2]: <50 µg

Compound: CC[C@H](C)[C@@H]1NC(=O)[C@@H](NC(=O)[C@H](CC(C)C)N(C)C)[C@H](c2ccccc2)Oc2ccc(cc2)/C=C\NC1=O (mixture of isomers)
- Activity (Klebsiella pneumoniae): >50 µg
- Activity (Candida tropicalis): >50 µg
- Activity (Kocuria rhizophila): >50 µg
- Activity (Candida albicans): >50 µg
- Activity [1]: >50 µg
- Activity (Staphylococcus aureus): >50 µg
- Activity (Cryptococcus neoformans): >50 µg
- Activity (Saccharomyces cerevisiae): >50 µg
- Activity (Escherichia coli): >50 µg
- Activity (Candida dubliniensis): >50 µg
- Activity [2]: >50 µg

Compound: COC(=O)[C@H](Cc1ccccc1)NC(=O)[C@H]([C@@H](Oc1ccc(C=O)cc1)c1ccccc1)N1CN(C)[C@@H](CC(C)C)C1=O (mixture of isomers)
- Activity (Klebsiella pneumoniae): <50 µg
- Activity (Candida tropicalis): <50 µg
- Activity (Kocuria rhizophila): <50 µg
- Activity (Candida albicans): <50 µg
- Activity [1]: <50 µg
- Activity (Staphylococcus aureus): <50 µg
- Activity (Cryptococcus neoformans): <50 µg
- Activity (Saccharomyces cerevisiae): <50 µg
- Activity (Escherichia coli): <50 µg
- Activity (Candida dubliniensis): <50 µg
- Activity [2]: <50 µg

Compound: CC[C@H](C)[C@H](NC(=O)[C@H](NC(=O)[C@H](CC(C)C)N(C)C)[C@@H](O)c1ccccc1)C(=O)OC (mixture of isomers)
- Activity (Klebsiella pneumoniae): <50 µg
- Activity (Candida tropicalis): <50 µg
- Activity (Kocuria rhizophila): <50 µg
- Activity (Candida albicans): <50 µg
- Activity [1]: <50 µg
- Activity (Staphylococcus aureus): <50 µg
- Activity (Cryptococcus neoformans): <50 µg
- Activity (Saccharomyces cerevisiae): <50 µg
- Activity (Escherichia coli): <50 µg
- Activity (Candida dubliniensis): <50 µg
- Activity [2]: <50 µg

Compound: COC(=O)[C@H](Cc1ccccc1)NC(=O)[C@@H](NC(=O)[C@@H](N)CC(C)C)[C@H](O)c1ccccc1
- Activity (Klebsiella pneumoniae): <50 µg
- Activity (Candida tropicalis): <50 µg
- Activity (Kocuria rhizophila): <50 µg
- Activity (Candida albicans): <50 µg
- Activity [1]: <50 µg
- Activity (Staphylococcus aureus): <50 µg
- Activity (Cryptococcus neoformans): <50 µg
- Activity (Saccharomyces cerevisiae): <50 µg
- Activity (Escherichia coli): 1.5 µg
- Activity (Candida dubliniensis): <50 µg
- Activity [2]: >50 µg

Compound: COC(=O)[C@H](CC(C)C)NC(=O)[C@H](NC(=O)[C@H](CC(C)C)NC(=O)OCc1ccccc1)[C@@H](O)c1ccccc1 (mixture of isomers)
- Activity (Klebsiella pneumoniae): <50 µg
- Activity (Candida tropicalis): <50 µg
- Activity (Kocuria rhizophila): <50 µg
- Activity (Candida albicans): <50 µg
- Activity [1]: <50 µg
- Activity (Staphylococcus aureus): <50 µg
- Activity (Cryptococcus neoformans): <50 µg
- Activity (Saccharomyces cerevisiae): <50 µg
- Activity (Escherichia coli): <50 µg
- Activity (Candida dubliniensis): <50 µg
- Activity [2]: <50 µg

Compound: COC(=O)[C@H](Cc1ccccc1)NC(=O)[C@H]([C@H](O)c1ccccc1)N1CN(C)[C@@H](CC(C)C)C1=O
- Activity (Klebsiella pneumoniae): 50 µg
- Activity (Candida tropicalis): <50 µg
- Activity (Kocuria rhizophila): <50 µg
- Activity (Candida albicans): <50 µg
- Activity [1]: 25 µg
- Activity (Staphylococcus aureus): <50 µg
- Activity (Cryptococcus neoformans): <50 µg
- Activity (Saccharomyces cerevisiae): <50 µg
- Activity (Escherichia coli): >50 µg
- Activity (Candida dubliniensis): <50 µg
- Activity [2]: 50 µg

Compound: CC[C@H](C)[C@H](NC(=O)[C@H](NC(=O)[C@H](CC(C)C)NC(=O)OCc1ccccc1)[C@@H](O)c1ccccc1)C(=O)OC (mixture of isomers)
- Activity (Klebsiella pneumoniae): <50 µg
- Activity (Candida tropicalis): <50 µg
- Activity (Kocuria rhizophila): <50 µg
- Activity (Candida albicans): <50 µg
- Activity [1]: <50 µg
- Activity (Staphylococcus aureus): <50 µg
- Activity (Cryptococcus neoformans): <50 µg
- Activity (Saccharomyces cerevisiae): <50 µg
- Activity (Escherichia coli): <50 µg
- Activity (Candida dubliniensis): <50 µg
- Activity [2]: <50 µg
